# Experimental data: ChEMBL document CHEMBL4145473, “Substituted tetrahydroisoquinolines: synthesis, characterization, antitumor activity and other biological properties” (Eur J Med Chem, 2018)
# Activity calls are given as the source filed them. The rule behind the calls is not given here.
# What was measured:
# [1] = system: L1210; experiment: Cytotoxicity against mouse L1210 cells after 48 hrs by coulter counter method; assay type: functional, cell-based; settings: L1210, 48 h
# Summary of the method: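 L1210 cells in RPMI 1640 with 2 mM L-glutamine, penicillin, streptomycin and 20% heat-inactivated horse serum at 37 °C, 5% CO2. Drugs added in DMSO (0.5% final) to exponentially growing cells seeded at 0.8 × 10^5 cells/mL. Cells counted in triplicate after 48 h by Coulter counter. IC50 taken from probit regression of percent growth inhibition against log dose.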
# [2] = system: L1210; experiment: Cell cycle arrest in mouse L1210 cells assessed accumulation of cells at G1 phase at 25 uM after 21 hrs by propidium iodide staining-based flow cytometric analysis; assay type: functional
# Summary of the method: (§1)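 L1210 leukemia cells in RPMI 1640 with 2 mM L-glutamine, penicillin, streptomycin and 20% heat-inactivated horse serum, exposed to several drug concentrations for 21 h at 37 °C, 5% CO2. Cells fixed in 70% ethanol, washed, then stained 30 min at room temperature in PBS containing RNAse and propidium iodide. Flow cytometry; result given as percentage of cells in each cell-cycle phase.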
# [3] = system: L1210; experiment: Cell cycle arrest in mouse L1210 cells assessed accumulation of cells at G1 phase at 100 uM after 21 hrs by propidium iodide staining-based flow cytometric analysis; assay type: functional; summary of the method: as §1
# [4] = target: GTPase KRas (Homo sapiens) (UniProt P01116); experiment: Inhibition of KRas in human Colon 320 cells at 0.2 uM relative to control; assay type: cell-based
# Sequence of GTPase KRas (Homo sapiens) (P01116 whole entry, looked up): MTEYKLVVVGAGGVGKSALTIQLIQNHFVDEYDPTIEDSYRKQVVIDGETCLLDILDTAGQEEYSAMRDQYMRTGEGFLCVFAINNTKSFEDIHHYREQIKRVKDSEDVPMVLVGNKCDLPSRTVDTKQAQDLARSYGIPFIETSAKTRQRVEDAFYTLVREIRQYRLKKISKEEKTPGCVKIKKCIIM
# [5] = target: GTPase KRas (Homo sapiens) (UniProt P01116); experiment: Inhibition of KRas in human SNU-C1 cells at 2 uM relative to control; assay type: cell-based
# [6] = target: GTPase KRas (Homo sapiens) (UniProt P01116); experiment: Inhibition of KRas in human HCT cells at 0.2 uM relative to control; assay type: cell-based
# [7] = target: GTPase KRas (Homo sapiens) (UniProt P01116); experiment: Inhibition of KRas in human SNU-C1 cells at 20 uM relative to control; assay type: cell-based
# [8] = target: GTPase KRas (Homo sapiens) (UniProt P01116); experiment: Inhibition of KRas in human SNU-C1 cells at 0.2 uM relative to control; assay type: cell-based
# [9] = system: L1210; experiment: Cell cycle arrest in mouse L1210 cells assessed accumulation of cells at 8N phase at 5 uM after 21 hrs by propidium iodide staining-based flow cytometric analysis relative to control; assay type: functional; summary of the method: as §1
# [10] = target: GTPase KRas (Homo sapiens) (UniProt P01116); experiment: Inhibition of KRas in human RKO cells at 0.2 uM relative to control; assay type: cell-based
# [11] = target: GTPase KRas (Homo sapiens) (UniProt P01116); experiment: Inhibition of KRas in human HCT cells at 2 uM relative to control; assay type: cell-based
# [12] = target: GTPase KRas (Homo sapiens) (UniProt P01116); experiment: Inhibition of KRas in human RKO cells at 2 uM relative to control; assay type: cell-based
# [13] = target: GTPase KRas (Homo sapiens) (UniProt P01116); experiment: Inhibition of KRas in human Colon 320 cells at 20 uM relative to control; assay type: cell-based
# [14] = target: GTPase KRas (Homo sapiens) (UniProt P01116); experiment: Inhibition of KRas in human RKO cells at 20 uM relative to control; assay type: cell-based
# [15] = target: GTPase KRas (Homo sapiens) (UniProt P01116); experiment: Inhibition of KRas in human HCT cells at 20 uM relative to control; assay type: cell-based
# [16] = target: GTPase KRas (Homo sapiens) (UniProt P01116); experiment: Inhibition of KRas in human Colon 320 cells at 2 uM relative to control; assay type: cell-based
# [17] = system: L1210; experiment: Cell cycle arrest in mouse L1210 cells assessed accumulation of cells at G2/M phase at 100 uM after 21 hrs by propidium iodide staining-based flow cytometric analysis; assay type: functional; summary of the method: as §1
# [18] = system: L1210; experiment: Cell cycle arrest in mouse L1210 cells assessed accumulation of cells at 8N phase at 10 uM after 21 hrs by propidium iodide staining-based flow cytometric analysis relative to control; assay type: functional; summary of the method: as §1
# [19] = system: L1210; experiment: Cell cycle arrest in mouse L1210 cells assessed accumulation of cells at G2/M phase at 50 uM after 21 hrs by propidium iodide staining-based flow cytometric analysis; assay type: functional; summary of the method: as §1
smiles,measurement,setting,value
COC(=O)CCCCCN1CCc2cc3c(cc2C1c1ccncc1)OCCO3 (stereo not drawn),IC50,[1],> 10 µM
O=C(O)CCCCCN1CCc2cc3c(cc2C1c1ccncc1)OCCO3 (stereo not drawn),IC50,[1],> 10 µM
CCOC(=O)N1CCc2cc3c(cc2C1c1cc(OC)c(OC)c(OC)c1)OCCO3 (stereo not drawn),IC50,[1],> 10 µM
COc1cc(C2c3cc4c(cc3CCN2CCN(C)C)OCCO4)cc(OC)c1OC (stereo not drawn),Activity,[2],Active
same,IC50,[1],3.7 µM
COc1cc(C2NCCc3cc4c(cc32)OCCO4)cc(OC)c1OC (stereo not drawn),Activity,[3],Active
same,IC50,[1],21.1 µM
COc1cc(C2c3cc4c(cc3CCN2CCO)OCCO4)cc(OC)c1OC (stereo not drawn),inhibition,[4],12.2%
same,inhibition,[5],11.5%
same,inhibition,[6],18%
same,inhibition,[7],19.7%
same,inhibition,[8],12.3%
same,Activity,[9],70%
same,inhibition,[10],0%
same,inhibition,[11],12.1%
same,inhibition,[12],6.3%
same,inhibition,[13],78.2%
same,inhibition,[14],76.7%
same,IC50,[1],2.6 µM
same,inhibition,[15],46.5%
same,inhibition,[16],0%
COc1cc(C2c3cc4c(cc3CCN2c2ccc([N+](=O)[O-])cc2)OCCO4)cc(OC)c1OC (stereo not drawn),inhibition,[4],0%
same,inhibition,[5],35%
same,inhibition,[6],0%
same,inhibition,[7],42.7%
same,inhibition,[8],17.7%
same,Activity,[2],Active
same,inhibition,[10],17.9%
same,inhibition,[11],19.3%
same,inhibition,[12],32.9%
same,inhibition,[13],92.5%
same,inhibition,[14],70.5%
same,IC50,[1],4.6 µM
same,inhibition,[15],55.9%
same,inhibition,[16],4%
COc1cc(C2c3cc4c(cc3CCN2CC#N)OCCO4)cc(OC)c1OC (stereo not drawn),inhibition,[4],0%
same,inhibition,[5],6%
same,inhibition,[6],12.1%
same,inhibition,[7],59.8%
same,inhibition,[8],10%
same,inhibition,[10],0%
same,Activity,[3],Active
same,inhibition,[11],17%
same,inhibition,[12],16.3%
same,inhibition,[13],74.7%
same,inhibition,[14],79.2%
same,IC50,[1],4.2 µM
same,inhibition,[15],49.1%
same,inhibition,[16],8.2%
CCOC(CCN1CCc2cc3c(cc2C1c1cc(OC)c(OC)c(OC)c1)OCCO3)OCC (stereo not drawn),IC50,[1],> 10 µM
CCOC(=O)N1CCc2cc3c(cc2C1c1ccncc1)OCCO3 (stereo not drawn),IC50,[1],> 10 µM
COc1cc(-c2nccc3cc4c(cc23)OCCO4)cc(OC)c1OC,Activity,[17],Active
same,IC50,[1],25.1 µM
COc1cc2c(cc1OC)C(c1cc(OC)c(OC)c(OC)c1)N(CC(O)CO)CC2 (stereo not drawn),IC50,[1],15.3 µM
COc1cc(C2c3cc4c(cc3CCN2c2ccc(C#N)cc2)OCCO4)cc(OC)c1OC (stereo not drawn),inhibition,[4],0%
same,inhibition,[5],32.5%
same,inhibition,[6],35.9%
same,Activity,[18],70%
same,inhibition,[7],43.5%
same,inhibition,[8],6.6%
same,inhibition,[10],95.8%
same,inhibition,[11],16%
same,inhibition,[12],7.7%
same,inhibition,[13],89.9%
same,inhibition,[14],66.5%
same,IC50,[1],3.6 µM
same,inhibition,[15],45.2%
same,inhibition,[16],22.5%
COc1cc2c(c3c1c(=O)c1ccccc1n3C)C=CC(C)(C)O2 [ACRONINE],Activity,[19],Active
same,IC50,[1],21 µM
COc1cc(C2c3cc4c(cc3CCN2CCCCCC(=O)O)OCCO4)cc(OC)c1OC (stereo not drawn),IC50,[1],9.4 µM
COc1cc2c(cc1OC)C(c1cc(OC)c(OC)c(OC)c1)N(CCO)CC2 (stereo not drawn),IC50,[1],23.4 µM
COc1cc(C2c3cc4c(cc3CCN2CCN)OCCO4)cc(OC)c1OC (stereo not drawn),inhibition,[4],0%
same,inhibition,[5],2.4%
same,inhibition,[6],0%
same,inhibition,[7],57.1%
same,inhibition,[8],12.2%
same,Activity,[2],Active
same,inhibition,[10],0%
same,inhibition,[11],16.2%
same,inhibition,[12],10.1%
same,inhibition,[13],85.3%
same,inhibition,[14],92.7%
same,IC50,[1],2 µM
same,inhibition,[15],56.9%
same,inhibition,[16],20.1%
CCN(CC)CCN1CCc2cc3c(cc2C1c1cc(OC)c(OC)c(OC)c1)OCCO3 (stereo not drawn),IC50,[1],4.1 µM
CCOC(=O)CCCCCN1CCc2cc3c(cc2C1c1cc(OC)c(OC)c(OC)c1)OCCO3 (stereo not drawn),IC50,[1],> 10 µM
